This passage reports inhibition, IC50 and INH results from ChEMBL document CHEMBL1681720, “Maintaining potent HTLV-I protease inhibition without the P3-cap moiety in small tetrapeptidic inhibitors” (Bioorg Med Chem Lett, 2011).

Where only a bound is given, the exact number is not on record here.

Assay [1] concerns T1, Protease (Human T-cell leukemia virus type I), Q82134 [L40I].
T1 sequence (whole entry): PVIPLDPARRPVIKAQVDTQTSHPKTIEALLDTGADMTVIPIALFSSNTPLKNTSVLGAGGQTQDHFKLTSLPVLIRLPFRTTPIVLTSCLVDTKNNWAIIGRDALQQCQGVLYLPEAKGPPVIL
The experiment in a line: Inhibition of HTLV-1 protease L40I mutant at 50 nM by fluorimetric assay. The essentials: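 Recombinant L40I-mutant HTLV-I protease, mutation limits autoproteolysis; fluorescent substrate read-out. Test compound at 50 nM, percent inhibition from single determinations.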

Assay [2] addresses Protease (Human immunodeficiency virus 1) (UniProt Q9YQ12). The experiment in a line: Inhibition of recombinant HIV-1 protease at 50 nM.
For a further assay, the target named is Protease (Human T-cell leukemia virus type I, UniProt Q82134, L40I). The experiment in a line: Inhibition of HTLV-1 protease L40I mutant by fluorimetric assay. The essentials:
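Recombinant L40I-mutant HTLV-I protease, mutation limits autoproteolysis; fluorescent substrate cleavage. Percent inhibition measured singly at 1, 5, 10, 20, 50 and 100 nM test compound. IC50 read from fitted sigmoid plot, error range from RMSD of the plot.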

Sequence of Protease (Human immunodeficiency virus 1) (Q9YQ12 as listed by the source): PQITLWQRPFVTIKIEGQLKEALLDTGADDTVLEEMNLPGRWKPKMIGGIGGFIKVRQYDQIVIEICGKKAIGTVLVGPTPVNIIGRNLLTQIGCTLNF

The inhibition is how much of the control response was suppressed. As to `CC(C)(C)CNC(=O)[C@H]1N(C(=O)[C@@H](O)[C@H](Cc2ccccc2)NC(=O)[C@@H](NC(=O)C(C)(C)c2ccccc2)C(C)(C)C)CSC1(C)C`, the figures for the inhibition in assay [1] and in assay [2] were 4% and 80%, respectively.
`CC(C)(C)CNC(=O)[C@H]1N(C(=O)[C@@H](O)[C@H](Cc2ccccc2)NC(=O)[C@@H](NC(=O)C(C(=O)OCc2ccccc2)c2ccccc2)C(C)(C)C)CSC1(C)C` (mixture of isomers): the inhibition was 26% in assay [1] and 34% in assay [2].
Usually IC50 stands for the concentration needed to halve the response being measured. Higher therefore signals weaker potency. In the case of `CCCC(=O)N[C@H](C(=O)N[C@H](C(=O)N[C@@H](Cc1ccccc1)[C@H](O)C(=O)N1CSC(C)(C)[C@H]1C(=O)NCC(C)(C)C)C(C)(C)C)[C@@H](C)CC`, the inhibition was 86% in assay [1] and 95% in assay [2]. For the same compound, at Protease, the IC50 stood at 6.1 nM.
`CC(C)(C)CNC(=O)[C@H]1N(C(=O)[C@@H](O)[C@H](Cc2ccccc2)NC(=O)[C@@H](NC(=O)C(=O)c2ccccc2)C(C)(C)C)CSC1(C)C`: the inhibition in assay [1] stood at 33%; in assay [2], 76%.
For the compound `CCCC(=O)N[C@H](C(=O)N[C@H](C(=O)N[C@@H](Cc1ccccc1)[C@H](O)C(=O)N1CSC(C)(C)[C@H]1C(=O)NCC(C)(C)C)C(C)(C)C)c1ccccc1`, the inhibition in assay [1] stood at 93%. The 50% inhibitory concentration (IC50) against Protease came out at 6.4 nM. Also, the INH in assay [2] came out at 99 nM.
On to `CC(C)(C)CNC(=O)[C@H]1N(C(=O)[C@@H](O)[C@H](Cc2ccccc2)NC(=O)[C@@H](NC(=O)[C@@H](N)C2CCCCC2)C(C)(C)C)CSC1(C)C`, for which the inhibition in assay [1] turned out to be 65%; in assay [2] it was 99%. The compound also yielded an IC50 against Protease of 35.8 nM.
Take `CC[C@H](C)[C@H](N)C(=O)N[C@H](C(=O)N[C@@H](Cc1ccccc1)[C@H](O)C(=O)N1CSC(C)(C)[C@H]1C(=O)NCC(C)(C)C)C(C)(C)C`: the inhibition in assay [1] worked out at 31%; in assay [2] it was 97%.
For the compound `CC(C)(C)CNC(=O)[C@H]1N(C(=O)[C@@H](O)[C@H](Cc2ccccc2)NC(=O)[C@@H](NC(=O)[C@H](O)c2ccccc2)C(C)(C)C)CSC1(C)C`, the inhibition in assay [1] worked out at 10%; in assay [2], 82%.
The matching figures for `CC(C)[C@H](N)C(=O)N[C@H](C(=O)N[C@@H](Cc1ccccc1)[C@H](O)C(=O)N1CSC(C)(C)[C@H]1C(=O)NCC(C)(C)C)C(C)(C)C`: 26% and 96%.
For `CC(C)(C)CNC(=O)[C@H]1N(C(=O)[C@@H](O)[C@H](Cc2ccccc2)NC(=O)[C@@H](NC(=O)[C@@H](N)Cc2ccccc2)C(C)(C)C)CSC1(C)C` the same measures were 28% and > 99%.
In the case of `CC(C)(C)CNC(=O)[C@H]1N(C(=O)[C@@H](O)[C@H](Cc2ccccc2)NC(=O)[C@@H](NC(=O)[C@@H](O)c2ccccc2)C(C)(C)C)CSC1(C)C`, the inhibition in assay [1] was 43%; in assay [2], 92%.
`CC(C)(C)CNC(=O)[C@H]1N(C(=O)[C@@H](O)[C@H](Cc2ccccc2)NC(=O)[C@@H](NC(=O)[C@@H](N)C(C)(C)C)C(C)(C)C)CSC1(C)C`: the inhibition in assay [1] amounted to 19%; in assay [2], 95%.
On to `CC(C)(C)CNC(=O)[C@H]1N(C(=O)[C@@H](O)[C@H](Cc2ccccc2)NC(=O)[C@@H](NC(=O)C2CCCCN2)C(C)(C)C)CSC1(C)C` (single isomer, unassigned; enantiomer b), for which the figures for the inhibition in assay [1] and in assay [2] were 11% and 54%, respectively.
The matching figures for `CCCC(=O)NC(C(=O)N[C@H](C(=O)N[C@@H](Cc1ccccc1)[C@H](O)C(=O)N1CSC(C)(C)[C@H]1C(=O)NCC(C)(C)C)C(C)(C)C)c1cc(F)c(F)c(F)c1` (stereo in doubt; 20a) [listing 1 of 2 here]: 81% and > 99%.
Compound `CCCC(=O)NC(C(=O)N[C@H](C(=O)N[C@@H](Cc1ccccc1)[C@H](O)C(=O)N1CSC(C)(C)[C@H]1C(=O)NCC(C)(C)C)C(C)(C)C)c1cc(F)c(F)c(F)c1` (stereo in doubt; 20a) [listing 2 of 2 here] had an IC50 against Protease of 11 nM.
For `CCCC(=O)NC(C(=O)N[C@H](C(=O)N[C@@H](Cc1ccccc1)[C@H](O)C(=O)N1CSC(C)(C)[C@H]1C(=O)NCC(C)(C)C)C(C)(C)C)c1cc(F)c(F)c(F)c1` (single isomer, unassigned; enantiomer b), the results for the inhibition in assay [1] and in assay [2] were 20% and 80%, respectively.
For `CC(C)(C)CNC(=O)[C@H]1N(C(=O)[C@@H](O)[C@H](Cc2ccccc2)NC(=O)[C@@H](NC(=O)C2CCCCN2)C(C)(C)C)CSC1(C)C` (stereo in doubt; 14a) the same measures were 24% and 93%.
For the compound `CCCC(=O)NC(C(=O)N[C@H](C(=O)N[C@@H](Cc1ccccc1)[C@H](O)C(=O)N1CSC(C)(C)[C@H]1C(=O)NCC(C)(C)C)C(C)(C)C)c1cc(F)c(F)c(F)c1` (stereo in doubt; 19a) [listing 1 of 2 here], the inhibition was 84% in assay [1] and > 99% in assay [2].
For `CC(C)(C)CNC(=O)[C@H]1N(C(=O)[C@@H](O)[C@H](Cc2ccccc2)NC(=O)[C@@H](NC(=O)Cc2ccccc2)C(C)(C)C)CSC1(C)C` the same measures were 8% and 22%.
In the case of `CCCC(=O)NC(C(=O)N[C@H](C(=O)N[C@@H](Cc1ccccc1)[C@H](O)C(=O)N1CSC(C)(C)[C@H]1C(=O)NCC(C)(C)C)C(C)(C)C)c1cc(F)c(F)c(F)c1` (stereo in doubt; 19a) [listing 2 of 2 here], the IC50 against Protease is 13.2 nM.
For `CCCC(=O)NC(C(=O)N[C@H](C(=O)N[C@@H](Cc1ccccc1)[C@H](O)C(=O)N1CSC(C)(C)[C@H]1C(=O)NCC(C)(C)C)C(C)(C)C)c1cc(F)c(F)c(F)c1` (stereo in doubt; 19b), the inhibition in assay [1] was 18%; in assay [2], 68%.
Take `CC(C)(C)CNC(=O)[C@H]1N(C(=O)[C@@H](O)[C@H](Cc2ccccc2)NC(=O)[C@@H](NC(=O)[C@@H](N)c2ccccc2)C(C)(C)C)CSC1(C)C`: the inhibition in assay [1] is 69%; in assay [2], > 99%. The compound also displayed an IC50 against Protease of 37 nM.
